ChEMBL document CHEMBL1125286, “Zatosetron, a potent, selective, and long-acting 5HT3 receptor antagonist: synthesis and structure-activity relationships” (J Med Chem, 1992)
Blank lines part the entries; values can stand above or below the compound they belong to.

Columns and labels:
[1] = target: T1, Serotonin 3 (5-HT3) receptor (Rattus norvegicus) (UniProt P35563+Q9JJ16); experiment: Compound was tested for the inhibition of 5-HT-induced bradycardia after peroral administration of 0.03 mg/kg dose in urethane-anesthetized rats at 0.05 hour; format: functional, organism-based; parameters: dose 0.03 mg/kg; settings: in the assay text read “0.5 hour” for “0.05 hour”
Summary of the method: (§1)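 Duration study: antagonist or vehicle gavaged to conscious fasted rats (5 mL/kg). Rats were urethane-anesthetized and surgically prepared, then challenged with 5HT 0.03 mg/kg iv at the stated time after dosing. Vehicle-treated rats served as controls. Peak inhibition of bradycardia recorded in groups of 3–11, means ± SEM.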

[2] = target: T1, Serotonin 3 (5-HT3) receptor (Rattus norvegicus); experiment: Compound was tested for the inhibition of 5-HT-induced bradycardia after peroral administration of 30 ug/kg dose in urethane-anesthetized rats; format: functional, organism-based
Summary of the method: (§2)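 Fasted rats gavaged (5 mL/kg) with antagonist or vehicle (distilled water). Urethane anesthesia and surgical preparation followed, 15–20 min before 5HT challenge. 5HT 30 µg/kg iv given 1 h after dosing, with vehicle-treated rats as controls. Peak % inhibition of bradycardia in groups of 3–11, means ± SEM.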

[3] = system: Serotonin 3 receptor (Cavia porcellus); experiment: In vitro binding affinity was measured for 5-hydroxytryptamine 3 receptor in the guinea pig ileum.
[4] = target: T1, Serotonin 3 (5-HT3) receptor (Rattus norvegicus); experiment: Compound was tested for the inhibition of 5-HT-induced bradycardia after intravenous administration of 1 ug/kg dose in urethane-anesthetized rats; format: functional, organism-based
Summary of the method: (§3)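 Urethane-anesthetized rats; antagonist or saline given iv via femoral vein after heart rate settled (≤5 min) from an initial 5HT challenge (30 µg/kg iv). 5HT was given again 15 min later. Peak bradycardia measured, each rat its own control; % inhibition = difference between first and second responses. Groups of 3–16 rats, means ± SEM.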

[5] = target: T1, Serotonin 3 (5-HT3) receptor (Rattus norvegicus); experiment: Compound was tested for the inhibition of 5-HT-induced bradycardia after peroral administration in urethane-anesthetized rats
[6] = target: T1, Serotonin 3 (5-HT3) receptor (Rattus norvegicus); experiment: Compound was tested for the inhibition of 5-HT-induced bradycardia after peroral administration of 0.03 mg/kg dose in urethane-anesthetized rats at 6 hour; format: functional, organism-based; parameters: dose 0.03 mg/kg; summary of the method: as §1
[7] = target: T1, Serotonin 3 (5-HT3) receptor (Rattus norvegicus); experiment: Compound was tested for the inhibition of 5-HT-induced bradycardia after peroral administration of 10 ug/kg dose in urethane-anesthetized rats; format: functional, organism-based; summary of the method: as §2
[8] = target: T1, Serotonin 3 (5-HT3) receptor (Rattus norvegicus); experiment: Compound was tested for the inhibition of 5-HT-induced bradycardia after peroral administration of 0.03 mg/kg dose in urethane-anesthetized rats at 1 hour; format: functional, organism-based; parameters: dose 0.03 mg/kg; summary of the method: as §1
[9] = target: T1, Serotonin 3 (5-HT3) receptor (Rattus norvegicus); experiment: Compound was tested for the inhibition of 5-HT-induced bradycardia after peroral administration of 0.03 mg/kg dose in urethane-anesthetized rats at 3 hour; format: functional, organism-based; parameters: dose 0.03 mg/kg; summary of the method: as §1
[10] = target: T1, Serotonin 3 (5-HT3) receptor (Rattus norvegicus); experiment: 5-hydroxytryptamine 3 receptor antagonistic activity was measured by the inhibition of 5H+ T-induced bradycardia after iv administration of 3 ug/kg dose in urethane-anesthetized rats; format: functional, organism-based; summary of the method: as §3
[11] = target: T1, Serotonin 3 (5-HT3) receptor (Rattus norvegicus); experiment: Inhibition of 5-HT-induced bradycardia by 5-hydroxytryptamine 3+; format: functional
[12] = target: T1, Serotonin 3 (5-HT3) receptor (Rattus norvegicus); experiment: Compound was tested for the inhibition of 5-HT-induced bradycardia after peroral administration of 3 ug/kg dose in urethane-anesthetized rats; format: functional, organism-based; summary of the method: as §2
[13] = target: T1, Serotonin 3 (5-HT3) receptor (Rattus norvegicus); experiment: Compound was tested for the inhibition of 5-HT-induced bradycardia after peroral administration of 0.03 mg/kg dose in urethane-anesthetized rats at 16 hour; format: functional, organism-based; parameters: dose 0.03 mg/kg; summary of the method: as §1
[14] = target: T1, Serotonin 3 (5-HT3) receptor (Rattus norvegicus); experiment: Compound was tested for the inhibition of 5-HT-induced bradycardia after intravenous administration of 0.3 ug/kg dose in urethane-anesthetized rats; format: functional, organism-based; summary of the method: as §3
[15] = target: T1, Serotonin 3 (5-HT3) receptor (Rattus norvegicus); experiment: 5-hydroxytryptamine 3 receptor antagonistic activity measured by inhibition of 5-HT-induced bradycardia (iv administration 10 ug/kg dose in urethane-anesthetized rats); format: functional, organism-based
Summary of the method: (§4)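 Urethane-anesthetized rats. First 5HT challenge 30 μg/kg iv gives a transient bradycardia. Once heart rate is back at steady state (≤5 min), test compound or saline goes in via the femoral vein. 5HT 30 μg/kg iv is repeated 15 min later. % inhibition is the difference between first and second bradycardia at peak, each animal its own control. Means ± SEM, groups of 3–16 rats.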

[16] = target: T1, Serotonin 3 (5-HT3) receptor (Rattus norvegicus); experiment: 5-hydroxytryptamine 3 receptor antagonistic activity was measured by the inhibition of 5-HT-induced bradycardia after iv administration of 1000 ug/kg dose in urethane-anesthetized rats; format: functional, organism-based; summary of the method: as §4
[17] = target: T1, Serotonin 3 (5-HT3) receptor (Rattus norvegicus); experiment: 5-hydroxytryptamine 3 receptor antagonistic activity was measured by the inhibition of 5H+ T-induced bradycardia after iv administration of 1000 ug/kg dose in urethane-anesthetized rats; format: functional, organism-based; summary of the method: as §4

- inhibition [1]: 86.4%
- inhibition [2]: 77.6%
- -Log KB [3]: 8.78
- inhibition [4]: 66.2%
- ED50 [5]: 9.2 µg/kg
- inhibition [6]: 81.4%
- inhibition [7]: 57.1%
- inhibition [8]: 77.6%
- inhibition [9]: 61.1%
- inhibition [10]: 84.4%
- ED50 [11]: 0.9 µg/kg
- inhibition [12]: 19.1%
- inhibition [13]: 0%
- inhibition [14]: 10.8%
Compound: CN1[C@@H]2CC[C@H]1C[C@@H](NC(=O)c1cc(Cl)cc3c1OC(C)(C)C3)C2 (stereo in doubt)

- inhibition [10]: 11.2%
- inhibition [15]: 87.1%
Compound: Cc1cc2c(c(C(=O)NC3CC4CCC(C3)N4C)c1)OC(C)(C)C2 (centres undefined)

Compound: CC1Cc2cc(F)cc(C(=O)OC3CC4CCC(C3)N4C)c2O1 (centres undefined)
- inhibition [15]: 32.2%

Compound: CN1C2CCC1CC(OC(=O)c1ccc(OC(F)(F)F)cc1)C2 (centres undefined)
- inhibition [16]: 4.7%

- inhibition [15]: 28.9%
Compound: COc1cc2c(c(C(=O)NC3CC4CCC(C3)N4C)c1)OC(C)C2 (centres undefined)

- inhibition [15]: 71.7%
Compound: CN1C2CCC1CC(NC(=O)c1cc(F)cc3c1OC(C)(C)C3)C2 (centres undefined)

Compound: CN1C2CCC1CC(OC(=O)c1cccc3c1Cc1ccccc1-3)C2 (centres undefined)
- inhibition [17]: 51%

Compound: COc1cc2c(c(C(=O)OC3CC4CCC(C3)N4C)c1)OC(C)C2 (centres undefined)
- inhibition [15]: 4.1%

Compound: CN1C2CCC1CC(OC(=O)c1cccc3c1OC(C)(C)C3)C2 (centres undefined)
- inhibition [10]: 20.8%
- inhibition [15]: 38%
